Only some compounds are listed: those with a hit (about 1.3% of all), similar ones and a draw of the others.
PAX8 reporter: lowers PAX8-driven luciferase in RMG-I cells; 360,000 compounds, 1.2% hits; inhibition, % at 12.6 µM; RMG-I TPO-luciferase reporter, SteadyGlo, 24 h;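 active = mean replicate inhibition at least 60% with every replicate also reaching 60%; inconclusive = only one of the two criteria is met; inactive = mean below 60% and not all replicates reaching 60%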;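 note: luciferase light reporting Pax8 driven TPO promoter activity; plate controls were median of neutral control wells for no effect and mitoxantrone controls for full effect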
FN deposition inh: fibronectin deposition inhibition | AH1F fibroblasts, Alexa488-fibronectin deposition fluorescence, overnight | inhibition, % at 12.6 µM | 350,000 compounds, 0.086% hits | AID 743247;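 active = mean inhibition across replicates of 30% or more, regardless of how many single replicates reach that level; inconclusive = mean under 30% yet at least half of replicates reach 30%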;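 note: positive control wells lacked labelled fibronectin entirely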
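Measured by – fluorescence 485/525 nm · System – AH1F fibroblast monolayer, labelled fibronectin deposition · Amount – 10000 cells per well · Buffer or medium – serum-reduced DMEM (2% serum) · Doses – single dose, pinned · Also added – fluorescent fibronectin at 24 nM final · Schedule – 1 h cell attachment, overnight exposure to compound and label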
RAD52 inh: blocks human RAD52 DNA annealing; 360,000 compounds, 0.46% hits; AID 651710; P43351; inhibition, % at 18.7 µM; recombinant RAD52 DNA annealing, FRET fluorescence;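 active = every replicate showing at least 50% inhibition; inconclusive = mean inhibition at least 50% but not in every replicate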
Target sequence (P43351 whole entry, looked up): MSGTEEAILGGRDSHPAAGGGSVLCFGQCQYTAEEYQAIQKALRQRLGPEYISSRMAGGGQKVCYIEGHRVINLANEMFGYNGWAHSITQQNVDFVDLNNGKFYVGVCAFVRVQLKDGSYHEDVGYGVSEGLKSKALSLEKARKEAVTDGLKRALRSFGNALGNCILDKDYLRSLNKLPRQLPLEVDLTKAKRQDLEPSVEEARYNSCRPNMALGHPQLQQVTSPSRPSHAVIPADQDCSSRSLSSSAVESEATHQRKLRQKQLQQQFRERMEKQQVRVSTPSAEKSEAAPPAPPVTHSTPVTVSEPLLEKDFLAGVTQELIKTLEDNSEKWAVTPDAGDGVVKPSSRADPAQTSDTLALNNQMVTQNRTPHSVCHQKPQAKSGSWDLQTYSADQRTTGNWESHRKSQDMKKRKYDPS
RAD54 inh: RAD54 (human) branch migration inhibition; RAD54 Holliday junction branch migration, FAM/BHQ fluorescence; inhibition, % at 10.4 µM; 360,000 compounds, 0.14% hits;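 active = mean normalized replicate activity at least 40 and at least half of replicates scoring 40 or more; inconclusive = only one of the two criteria met; inactive = mean below 40 and under half of replicates reaching 40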;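 note: 0% = median of neutral control wells and 100% = median of positive control wells; inhibitors cause a drop in the FAM fluorescence signal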
DNA binding: counter-screen for Rad54 inhibitors: DNA binding compounds; shares compounds with RAD54 inh; Acridine orange-DNA displacement, fluorescence polarization, 20 min; AC50, µM (series often up to 35 µM), inactives show at the top dose activity change, negative = DNA binding; 460 compounds, 8% hits;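 active = signal drop giving an AC50 within twice the top valid tested concentration of each sample, actives reach about 35 µM in these data; inactive = activity opposite to expected, plus the rest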;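 note: polarization loss reports compound binding to salmon sperm DNA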
An asterisk follows results filed as active; ? = inconclusive; . = no result shown.

SMILES | PAX8 reporter | FN deposition inh | RAD52 inh | RAD54 inh | DNA binding
CN1CCN(c2ccc(Cl)cc2NC(=O)c2cc(=O)[nH]c3ccccc23)CC1 | 0.0 | -6.3 | -1.9 | 11.7 | .
C[C@@H]1CCCCO[C@@H](CN(C)Cc2ccc(Cl)c(Cl)c2)[C@@H](C)CN([C@H](C)CO)C(=O)c2cc(NC(=O)Nc3ccc(C(F)(F)F)cc3)ccc2O1 | 59.2 | . | 4.8 | -2.0 | .
O=C1CN(C(=O)COC(=O)C2CCN(S(=O)(=O)c3ccccc3C(F)(F)F)CC2)c2ccccc2N1 | -4.6 | -3.7 | . | -5.4 | .
COc1cccc(/C=C/C(=O)c2ccc(NC3=NCCCS3)cc2)c1 | -15.8 | -1.1 | 31.8 | . | .
CCCCN(CC)CCCNC(=O)c1cc2c(=O)n(C)c3ccccc3c2n1C | -33.6 | -2.6 | 40.4 | 61.3* | -13.0%
COc1ccc(Nc2c3c(nc4ccc(C)cc24)CCC3)cc1 | 5.6 | -4.3 | 41.0 | 54.3* | -2.1%
CCCc1nc2c(=O)n(C)c(=O)nc-2n(C)n1 | 104.1* | 4.5 | 35.1 | 74.2* | -16.2%
CCCN(CCC)CCCNC(=O)c1cc2c(=O)[nH]c3ccccc3c2s1 | -6.4 | -4.4 | 10.1 | 51.1* | -13.8%
O=C1c2cccc3cccc(c23)C(=O)N1CCCn1ccnc1 | 8.0 | 0.8 | 32.8 | 51.4* | -13.8%
C[C@@H]1COc2cccc(N3CCCCC3)c2S(=O)(=O)N1 | -13.5 | -4.9 | -6.2 | . | .
C[C@@H]1CN([C@H](C)CO)S(=O)(=O)c2ccc(C#Cc3ccncc3)cc2O[C@H]1CN(C)S(=O)(=O)c1ccc(F)cc1 | . | . | -115.2 | -8.9 | .
CCOCCCn1c(=N)c(C(=O)NCCN2CCOCC2)cc2c(=O)n3cccc(C)c3nc21 | 1.1 | . | . | 68.8* | -15.2%
C/C(=N\Nc1cc(C)nc(-c2ccccc2O)n1)c1ccccc1 | -44.1 | . | -5.6 | . | .
CCN(CC)CCOc1c(Br)ccc2c1sc1nc3n(c(=O)c12)CCC3 | -34.0 | -7.1 | . | 85.6* | -7.7%
COCCNc1nc(NCCOC)c2sc(-c3ccccc3)cc2n1 | -20.3 | . | 0.1 | -2.2 | .
CSc1ccccc1OCc1cc(C(=O)N(C)Cc2ccc(C)o2)no1 | -119.8 | 3.0 | -14.3 | -5.7 | .
Cn1c(=O)n(CCc2ccccc2)c(=O)c2c1ncn2Cc1ccccc1 | . | 1.4 | . | -1.5 | .
CCCNC(=O)Nc1ccc2c(c1)OC[C@@H](C)N(Cc1cccnc1)C[C@@H](C)[C@@H](OC)CN(C)C2=O | 11.2 | -0.4 | -5.4 | 2.7 | .
CCCC#Cc1ccc2c(c1)[C@@H]1[C@@H](CCN1S(=O)(=O)c1ccc(F)cc1)[C@@H](CO)N2C | 9.1 | 7.1 | -23.5 | 5.5 | .
Cc1ccc2nc3c(c(Nc4ccc5c(c4)OCCO5)c2c1)CCC3 | 5.6 | -1.5 | 46.9 | 60.5* | -2.8%
COc1ccc(NC(=O)Nc2ccc3c(c2)CC(=O)N([C@H](C)CO)C[C@H](C)[C@@H](CN(C)S(=O)(=O)c2cn(C)cn2)O3)cc1 | 14.5 | . | 0.3 | -0.7 | .
O=C1CC(c2ccccc2)CC(O)=C1C=Nc1ccccc1 (centres undefined) | -4.9 | 3.7 | -12.5 | . | .
Cc1ccc(-c2ccc([C@H]3[C@H]4CN(S(=O)(=O)c5cccc(C)c5)CCCCN4[C@H]3CO)cc2)cc1 | -21.5 | . | 26.4 | 5.2 | .
Cn1nc(-c2ccccn2)nc2c(=O)n(C)c(=O)nc1-2 | 105.2* | 12.8 | 5.6 | 61.2* | 11.8%
CCn1c(=O)c2cc(C(=O)NCCN(C)C)sc2c2ccccc21 | -28.7 | 5.0 | 25.8 | 53.2* | -9.6%
SMILES | PAX8 reporter | FN deposition inh | RAD52 inh | RAD54 inh | DNA binding
CN(C)CCSc1nc(N)c2c3c(sc2n1)CN(C)CC3 | . | . | . | 74.9* | -13.2%
CC1CCN(CCCNC(=O)c2cc3c(=O)n(C)c4ccccc4c3n2C)CC1 | -23.4 | -4.9 | 26.9 | 59.4* | -17.0%
CC(=O)Nc1cc(-c2cccc(C(=O)NCCN(C)C)c2)cn2c(-c3ccc(F)c(Cl)c3)cnc12 | -12.6 | 4.2 | 40.6 | 16.6 | .
CCn1cc(C(=O)NCCN(C)C)c(=O)c2cc(F)c(N3CCN(C)CC3)cc21 | 14.6 | 5.9 | -28.2 | 59.3* | -12.6%
Cn1c(C(=O)NCCN2CCCCCC2)cc2c(=O)n(C)c3ccccc3c21 | -8.1 | 2.3 | 37.8 | 56.3* | -6.2%
CC(C)NC(=O)Nc1ccc2c(c1)C(=O)N([C@@H](C)CO)C[C@H](C)[C@@H](CN(C)C(=O)CCCN(C)C)OCCCC[C@@H](C)O2 | -8.1 | -3.0 | 8.2 | -6.2 | .
CCOC(=O)N1CCN(C(=O)CCc2ccc(S(=O)(=O)NCC(C)C)cc2)CC1 | 2.0 | -4.5 | -2.4 | -6.8 | .
COc1ccc(CCNC(=O)c2cc3c(=O)n4cccc(C)c4nc3n(CCCN3CCOCC3)c2=N)cc1 | -8.9 | -1.4 | -11.8 | 58.8* | -12.3%
Cc1cccn2c(=O)c3cc(C(=O)NCC4CCCO4)c(=N)n(C4CCCCC4)c3nc12 (centres undefined) | 5.2 | -10.0 | -51.7 | ? | -5.2%
S=C(NCCc1ccc(Cl)cc1)Nc1ccc(Cl)cc1Cl | -9.2 | -4.0 | . | . | .
